Converted amounts (≈) assume the structure as drawn.
Assays:
Assay type in all cases: ADME
[1] = Time required for 50% release of KNI-727 at 37 degree celsius
Method in brief: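 Prodrug added from a 0.5 mM DMSO stock to PBS (pH 7.4) and incubated at 37 °C. Aliquots taken at successive time points were injected directly onto HPLC with detection at 230 nm. Loss of prodrug and appearance of released parent were followed over time to give the half-life of release.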

[2] = Water solubility of prodrug was determined; conditions: buffer
Method in brief: (§1)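 Prodrug solution was passed through a membrane filter, and the dissolved prodrug concentration was then quantified by HPLC. Solubility was set against that of the parent drug measured the same way.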

[3] = Water solubility of prodrug was determined relative to KNI-727; conditions: buffer; method in brief: as §1

Row | SMILES | T1/2 [1] | Solubility [2] | Relative solubility [3] | Solubility [3]
1 | Cc1cccc(C)c1OCC(=O)N[C@@H](Cc1ccccc1)[C@H](OC(=O)CCC(=O)NCCC(=O)O)C(=O)N1CSC(C)(C)[C@H]1C(=O)NC(C)(C)C | 16.8 h | – | – | –
2 | Cc1cccc(C)c1OCC(=O)N[C@@H](Cc1ccccc1)[C@H](OC(=O)CCC(=O)NCC(=O)O)C(=O)N1CSC(C)(C)[C@H]1C(=O)NC(C)(C)C | 18.7 h | 0.0735 mg/mL (≈ 103 µM) | 6.6 | –
3 | Cc1cccc(C)c1OCC(=O)N[C@@H](Cc1ccccc1)[C@H](OC(=O)CCC(=O)NCC(N)=O)C(=O)N1CSC(C)(C)[C@H]1C(=O)NC(C)(C)C | 0.333 h | 0.21 mg/mL (≈ 295 µM) | 18.9 | –
4 | Cc1cccc(C)c1OCC(=O)N[C@@H](Cc1ccccc1)[C@H](OC(=O)CCC(N)=O)C(=O)N1CSC(C)(C)[C@H]1C(=O)NC(C)(C)C | 16 h | 0.0895 mg/mL (≈ 137 µM) | 8.1 | –
5 | Cc1cccc(C)c1OCC(=O)N[C@@H](Cc1ccccc1)[C@H](OC(=O)CCCC(=O)NCCN)C(=O)N1CSC(C)(C)[C@H]1C(=O)NC(C)(C)C.Cl | 28 h | 56.9 mg/mL | – | 5130 mg/mL
6 | Cc1cccc(C)c1OCC(=O)N[C@@H](Cc1ccccc1)[C@H](OC(=O)CCC(=O)NCCN)C(=O)N1CSC(C)(C)[C@H]1C(=O)NC(C)(C)C.Cl | 0.35 h | 115.4 mg/mL | – | 10400 mg/mL
7 | Cc1cccc(C)c1OCC(=O)N[C@@H](Cc1ccccc1)[C@H](OC(=O)CC(C)(C)C(=O)NCCN)C(=O)N1CSC(C)(C)[C@H]1C(=O)NC(C)(C)C.Cl | < 0.017 h | 136.7 mg/mL | – | 12300 mg/mL
8 | Cc1cccc(C)c1OCC(=O)N[C@@H](Cc1ccccc1)[C@H](OC(=O)CCC(=O)NCc1ccccc1)C(=O)N1CSC(C)(C)[C@H]1C(=O)NC(C)(C)C.Cl | 8.8 h | < 0.0111 mg/mL | – | –
9 | Cc1cccc(C)c1OCC(=O)N[C@@H](Cc1ccccc1)[C@H](OC(=O)CCC(=O)NCCN(C)C)C(=O)N1CSC(C)(C)[C@H]1C(=O)NC(C)(C)C.Cl | 0.183 h | 171.5 mg/mL | – | –
